Laboratory results from paper PMC4512242 (Nature chemical biology, 2015).

Tests used:
LynD Fusion = experiment: Heterocyclization reaction with LynD fusion, MS; type: biochemical, Lyngbya sp. PCC 8106; settings: LynDfusion, ITACITFCAYDG core peptide, no leader, 2 h; LCMS
Procedure, shortened: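 Enzyme is LynD carrying PatE leader residues 21-38 plus an 11-residue linker at its N-terminus, expressed in E. coli BL21 (DE3) with the His6-tag removed by TEV. Product is read by ESI/MALDI MS or LC-MS […].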

TruD = experiment: Heterocyclization reaction with TruD, LCMS; type: biochemical; settings: ITACITFCAYDG core peptide, no leader, 16 h
E. coli YcaO = settings: absence of substrate, ref [30]; cited from earlier work
LynD = experiment: 31P NMR of ATP turnover by LynD; type: biochemical, Lyngbya sp. PCC 8106; settings: with and without PatE′

Molecule | heterocycles formed in leaderless test peptide (LynD Fusion) | heterocycles formed in leaderless test peptide (TruD) | ATP hydrolysis products (E. coli YcaO) | products of ATP turnover (LynD)
ITACITFCAYDG | predominantly 2 heterocycles after just 2 h | only 1 heterocycle is formed |  | 
Nc1ncnc2c1ncn2[C@@H]1O[C@H](COP(=O)(O)OP(=O)(O)OP(=O)(O)O)[C@@H](O)[C@H]1O [ATP] |  |  | hydrolyzed ATP to AMP and pyrophosphate | AMP (not ADP), pyrophosphate (PPi) and phosphate
